Measured values reported in publication PMC4220649 (Blood Cancer Journal, 2014).
“And” between values parts separate entries of the source, which are not always exact repeats. Identical values can stand only once. “Also recorded” adds a separate entry of the source.

Columns and labels:
[1] = Plasma pharmacokinetics of ixazomib after IV bolus; format: in vivo, human; conditions: for DN AUC0–168 h: dose normalized; for DN AUC0–168 h / C0 / half-life / AUC0–168 h: plasma
[2] = target: 20S proteasome (Homo sapiens, UniProt P28074); assay: Whole blood 20S proteasome activity; format: in vivo; conditions: for Emax / Time to Emax: whole blood 20S; for Maximal 20S proteasome inhibition / Time of maximal 20S proteasome inhibition after administration: whole blood, MTD 2.34 mg/m^2
How it was run: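 Whole blood was sampled after IV bolus dosing (0.125–3.11 mg/m2) on cycle 1 days 1 and 15. 20S proteasome activity was measured by fluorogenic assay.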

[3] = tested on: relapsed/refractory lymphoma; assay: Disease response by International Working Group criteria for lymphoma; format: in vivo, human; conditions: for Duration of response: follicular lymphoma patient
How it was run: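 CT and PET were done at screening, with repeat PET at end of cycles 2 and 4 if positive. Response was assessed at end of cycle 2, every 2 cycles to cycle 12, then every 4 cycles. Evaluable patients had measurable baseline disease and ⩾1 post-baseline assessment.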

[4] = weekly oral ixazomib, relapsed or refractory MM, after multiple dosing; cited from earlier work
[5] = day 15, IV 1.4 mg/m^2, n=4, geometric mean (%CV)
[6] = day 15, IV 3.11 mg/m^2, n=2, individual values
[7] = day 1, IV 1.4 mg/m^2, n=4, geometric mean (%CV)
[8] = day 1, IV 1.76 mg/m^2, n=6, geometric mean (%CV)
[9] = day 1, IV 2.34 mg/m^2, n=7, geometric mean (%CV)
[10] = day 1, IV 3.11 mg/m^2, n=5, geometric mean (%CV)
[11] = day 15, IV 0.5 mg/m^2, n=1, individual value
[12] = day 15, IV 1 mg/m^2, n=1, individual value
[13] = day 15, IV 2.34 mg/m^2, n=7, geometric mean (%CV)
[14] = day 1, IV 0.125 mg/m^2, n=1, individual value
[15] = day 1, IV 0.25 mg/m^2, n=1, individual value
[16] = day 1, IV 0.5 mg/m^2, n=1, individual value
[17] = day 1, IV 1 mg/m^2, n=1, individual value
[18] = day 15, IV 0.25 mg/m^2, n=1, individual value

SMILES: CC(C)C[C@H](NC(=O)CNC(=O)c1cc(Cl)ccc1Cl)B(O)O [ixazomib]
- Dose proportionality of plasma exposure ([1]; 0.5–3.11 mg/m^2): increased dose proportionally; also recorded: dose-proportionality of ixazomib exposure
- Accumulation of ixazomib between day 1 and day 15 doses ([1]; AUC0–168 h, Figure 1d): approximately twofold
- Accumulation ratio [1, 5]: 2.17 (7)
- Accumulation ratio ([1]; day 15, IV 2.34 mg/m^2, n=6, geometric mean (%CV)): 2.27 (15)
- Accumulation ratio [1, 6]: 2.02 and 2.21
- DN AUC0–168 h [1, 7]: 221 (41) hr/ng/ml/mg
- DN AUC0–168 h [1, 8]: 259 (49) hr/ng/ml/mg
- DN AUC0–168 h [1, 9]: 257 (50) hr/ng/ml/mg
- DN AUC0–168 h [1, 10]: 278 (46) hr/ng/ml/mg
- DN AUC0–168 h [1, 11]: 151 h/ng/mL/mg
- DN AUC0–168 h [1, 12]: 385 h/ng/mL/mg
- DN AUC0–168 h [1, 5]: 481 (34) hr/ng/ml/mg
- DN AUC0–168 h [1, 13]: 500 (55) hr/ng/ml/mg
- C0 ([1]; human, iv, 0.25 mg/m2, C0, plasma, day 1, IV 0.25 mg/m^2, n=1, individual value): 59.4 ng/mL
- C0 ([1]; human, iv, 1 mg/m2, C0, plasma, day 15, IV 1 mg/m^2, n=1, individual value): 383 ng/mL
- C0 ([1]; human, iv, 1.4 mg/m2, C0, plasma, day 1, IV 1.4 mg/m^2, n=4, geometric mean (%CV)): 714 ng/mL
- C0 ([1]; human, iv, 1.4 mg/m2, C0, plasma, day 15, IV 1.4 mg/m^2, n=4, geometric mean (%CV)): 497 ng/mL
- half-life ([1]; human, iv, 1.4 mg/m2, t½, terminal disposition phase half-life, day 15, IV 1.4 mg/m^2, n=4, geometric mean (%CV)): 209 h
- C0 ([1]; human, iv, 1.76 mg/m2, C0, plasma, day 1, IV 1.76 mg/m^2, n=7, geometric mean (%CV)): 542 ng/mL
- C0 ([1]; human, iv, 1.76 mg/m2, C0, plasma, day 15, IV 1.76 mg/m^2, n=3, geometric mean (%CV)): 499 ng/mL
- half-life ([1]; human, iv, 1.76 mg/m2, t½, terminal disposition phase half-life, day 15, IV 1.76 mg/m^2, n=3, geometric mean (%CV)): 146 h
- C0 ([1]; human, iv, 2.34 mg/m2, C0, plasma, day 15, IV 2.34 mg/m^2, n=7, geometric mean (%CV)): 803 ng/mL
- half-life ([1]; human, iv, 2.34 mg/m2, t½, terminal disposition phase half-life, day 15, IV 2.34 mg/m^2, n=7, geometric mean (%CV)): 108 h
- C0 ([1]; human, iv, 3.11 mg/m2, C0, plasma, day 1, IV 3.11 mg/m^2, n=5, geometric mean (%CV)): 961 ng/mL
- C0 ([1]; human, iv, 3.11 mg/m2, C0, plasma, day 15, IV 3.11 mg/m^2, n=2, individual values): 1110 ng/mL
- half-life ([1]; human, iv, 3.11 mg/m2, t½, terminal disposition phase half-life, day 15, IV 3.11 mg/m^2, n=2, individual values): 97.9 h
- half-life ([1]; human, iv, Terminal half-life, after multiple dosing, weekly IV): 96 to 288 h
- Rapid initial disposition phase over by ([1]; multi-phasic disposition after IV administration): ≤ 4 h
- AUC0–168 h [1, 7]: 637 (30) hr/ng/ml
- AUC0–168 h [1, 8]: 821 (48) hr/ng/ml
- AUC0–168 h [1, 9]: 1060 (37) hr/ng/ml
- AUC0–168 h [1, 10]: 1680 (39) hr/ng/ml
- AUC0–168 h [1, 11]: 175 h/ng/mL
- AUC0–168 h [1, 12]: 732 h/ng/mL
- AUC0–168 h [1, 5]: 1390 (24) hr/ng/ ml
- AUC0–168 h [1, 13]: 2110 (41) hr/ng/ ml
- AUC0–168 h [1, 6]: 2090 h/ng/mL and 3080 h/ng/mL
- C0 [1, 6]: 1280 ng/mL
- Dose dependence of maximal whole blood 20S proteasome inhibition ([2]; 0.125–3.11 mg/m^2): dose-dependent increase
- AUE0–168 h ([2]; area under 20S inhibition vs time curve, day 1, IV 1.4 mg/m^2, n=3, mean (±s.d.)): 2000 (±1160) % inhibition/h
- Emax [2, 14]: 5.15 % inhibition
- Time to Emax [2, 14]: 0.25 h
- Emax [2, 15]: 18.5 % inhibition
- Time to Emax [2, 15]: 0.083 h
- Emax [2, 16]: 33.2 % inhibition
- Time to Emax [2, 16]: 0.1 h
- Emax [2, 17]: 50.5 % inhibition
- Time to Emax [2, 17]: 0.083 h
- Emax ([2]; day 1, IV 1.4 mg/m^2, n=3, mean (±s.d.)): 66.3 (±14.8) % inhibition
- Time to Emax ([2]; day 1, IV 1.4 mg/m^2, n=3, median (range)): 0.117 (0.1–0.133) h
- Emax ([2]; day 1, IV 1.76 mg/m^2, n=7, mean (±s.d.)): 72.2 (±8.1) % inhibition
- Time to Emax ([2]; day 1, IV 1.76 mg/m^2, n=7, median (range)): 0.083 (0.083–0.1) h
- Emax ([2]; day 1, IV 2.34 mg/m^2, n=5, mean (±s.d.)): 81.9 (±3.2) % inhibition
- Time to Emax ([2]; day 1, IV 2.34 mg/m^2, n=5, median (range)): 0.083 (0.083–0.25) h
- Emax ([2]; day 1, IV 3.11 mg/m^2, n=4, mean (±s.d.)): 80.2 (±3.6) % inhibition
- Time to Emax ([2]; day 1, IV 3.11 mg/m^2, n=4, median (range)): 0.109 (0.083–0.533) h
- Emax [2, 18]: 64.3 % inhibition
- Time to Emax [2, 18]: 0.1 h
- Emax [2, 11]: 19.2 % inhibition
- Time to Emax [2, 11]: 0.1 h
- Emax [2, 12]: 44.4 % inhibition
- Time to Emax [2, 12]: 0.083 h
- Emax ([2]; day 15, IV 1.4 mg/m^2, n=3, mean (±s.d.)): 69.8 (±10.6) % inhibition
- Time to Emax ([2]; day 15, IV 1.4 mg/m^2, n=3, median (range)): 0.083 (0.083–0.083) h
- Emax ([2]; day 15, IV 1.76 mg/m^2, n=3, mean (±s.d.)): 74.8 (±4.5) % inhibition
- Time to Emax ([2]; day 15, IV 1.76 mg/m^2, n=3, median (range)): 0.083 (0.033–0.083) h
- Emax ([2]; day 15, IV 2.34 mg/m^2, n=4, mean (±s.d.)): 79.6 (±4.9) % inhibition
- Time to Emax ([2]; day 15, IV 2.34 mg/m^2, n=4, median (range)): 0.167 (0.083–0.25) h
- Emax [2, 6]: 82.3 % inhibition and 85 % inhibition
- Time to Emax [2, 6]: 0.083 h and 0.117 h
- Maximal 20S proteasome inhibition ([2]; day 1): 82%
- Time of maximal 20S proteasome inhibition after administration ([2]; day 1): 5 min
- Maximal 20S proteasome inhibition ([2]; day 15): 80%
- Time of maximal 20S proteasome inhibition after administration ([2]; day 15): 10 min
- Patients achieving responses (CR or PR) ([3]; 26 evaluable patients): five
- Duration of response ([3]; 1.4 mg/m^2): 24.1 months
- Duration of response ([3]; 2.34 mg/m^2): 2 months
- Responders among follicular lymphoma patients ([3]; one complete and three partial responses): 4/11 and 4 of 11
- Responders among peripheral T-cell lymphoma patients ([3]; partial response): 1/4
- Median duration of stable disease ([3]; six patients, range 1.7–5.4): 3.6 months
- Terminal half-life [4]: 96 to 288 h
